In the library only some 1.8% were active in any assay of this set; here they are far more common.
CHRM4 PAM – human M4 muscarinic receptor positive allosteric modulators, primary screen, CHO-K1 cells, Fluo-8 calcium fluorescence. Muscarinic acetylcholine receptor M4 (Homo sapiens), P08173. CHO-K1 hM4/Gqi5, ACh EC20; 0% = ACh EC20, 100% = maximal ACh. activation, % at 3 µM. 0.4% of 360,000 active;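 active = activation above its plate's cutoff, the mean activation of sample wells plus 3 SD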
M4 antag – human M4 muscarinic receptor antagonists, primary screen, CHO cells, Fluo-8 calcium fluorescence. Muscarinic acetylcholine receptor M4 (Homo sapiens), P08173. CHO-hM4 cells, ACh EC80. inhibition, % at 3 µM. 0.73% of 360,000 active. AID 624125, 2012;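 active = inhibition above its plate's cutoff, the mean inhibition of sample wells plus 3 SD, cut at about 27% in these data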;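 also: 0% = acetylcholine EC80 with DMSO and 100% = DMSO without agonist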
M5 ag – human M5 muscarinic receptor agonists, primary screen, CHO-K1 cells, Fluo-8 calcium fluorescence; CHO-K1 hM5 cells; 0% DMSO wells, 100% maximal acetylcholine response; Muscarinic acetylcholine receptor M5 (Homo sapiens), P08912; activation, % at 3 µM; AID 624037, 2012; 0.19% of 360,000 active;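 active = activation above the run's mean over test compounds plus 3 SD, cut at about 23% in these data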;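 also: signal is peak over basal fluorescence ratio across the kinetic read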
Target sequence (P08912 whole entry, looked up): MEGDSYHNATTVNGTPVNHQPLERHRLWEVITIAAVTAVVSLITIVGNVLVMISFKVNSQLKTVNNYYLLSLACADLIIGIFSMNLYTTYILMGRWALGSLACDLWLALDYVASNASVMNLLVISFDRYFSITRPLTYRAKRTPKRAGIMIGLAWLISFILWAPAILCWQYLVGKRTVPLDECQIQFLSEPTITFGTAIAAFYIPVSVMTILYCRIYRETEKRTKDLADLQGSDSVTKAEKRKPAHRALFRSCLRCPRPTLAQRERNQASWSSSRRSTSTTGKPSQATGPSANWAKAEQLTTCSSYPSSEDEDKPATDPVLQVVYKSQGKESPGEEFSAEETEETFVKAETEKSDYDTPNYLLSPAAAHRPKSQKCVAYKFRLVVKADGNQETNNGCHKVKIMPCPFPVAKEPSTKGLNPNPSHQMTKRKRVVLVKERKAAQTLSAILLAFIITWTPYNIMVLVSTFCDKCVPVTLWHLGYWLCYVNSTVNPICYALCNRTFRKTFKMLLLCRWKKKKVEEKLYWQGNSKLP
M5 antag – human M5 muscarinic receptor antagonists, primary screen, CHO cells, Fluo-8 calcium fluorescence; CHO-hM5 cells, ACh EC80; inhibition, % at 3 µM; 0.59% of 360,000 active; AID 624040, 2012;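 active = inhibition above a per-plate cutoff, the mean of that plate's test compounds plus 3 SD, cut at about 27% in these data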;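 also: 0% = acetylcholine EC80 with DMSO and 100% = DMSO without agonist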
CHRM5 PAM – human M5 muscarinic receptor positive allosteric modulators, primary screen, CHO-K1 cells, Fluo-8 calcium fluorescence; activation, % at 3 µM; AID 624038, 2012; 0.3% of 360,000 active; CHO-K1 hM5, ACh EC20 PAM; 0% = ACh EC20, 100% = ACh EC100;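 active = activation above the run cutoff, the mean activation of all test compounds plus 3 SD, cut at about 18% in these data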
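Assay system – human M5 receptor in CHO-K1 cells · Read-out – % activation, ACh-normalized · Technique – Fluo-8 calcium fluorescence · Dosing – single-point, 3 µM nominal · Incubation – Fluo-8 loading 80 min at 37 °C plus 30 min room temperature · Repeats – singlicate, one well per test compound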
CHRM4 agonist – human M4 muscarinic receptor agonists, primary screen, CHO-K1 cells, Fluo-8 calcium fluorescence. CHO-K1 hM4/Gqi5; vehicle 0%, full acetylcholine response 100%. 0.14% of 360,000 active. activation, % at 3 µM. Muscarinic acetylcholine receptor M4 (Homo sapiens), P08173;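 active = activation above the run mean over all test wells plus 3 SD, cut at about 32% in these data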;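 also: peak over basal fluorescence ratio per well then scaled between controls; 0% = DMSO wells and 100% = acetylcholine at EC100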
Active calls of the source: *.

SMILES | CHRM4 PAM | M4 antag | M5 ag | M5 antag | CHRM5 PAM | CHRM4 agonist
CCN(CC)CCNC(=O)Cn1nc(-c2ccccc2)c2ccccc2c1=O | -3 | -1 | -10 | 8 | -4 | 0
COc1ccc(CCNc2nc(-c3ccc(F)cc3)c(CC(=O)O)s2)cc1OC | -3 | -10 | 0 | 3 | -2 | 3
O=C(COc1ccc(F)cc1)NCC1(N2CCCCC2)CCCCC1 | 1 | -2 | -9 | 13 | -3 | 0
COc1ccc(NC(=O)CSc2nnc(NC(=O)c3ccc(S(=O)(=O)N4CCOCC4)cc3)s2)cc1 | 5 | 23 | 7 | 15 | 23* | 1
CC(CC(=O)c1ccccc1)=NCC(O)CN=C(C)CC(=O)c1ccccc1 (stereo not given) | -3 | -7 | -2 | -3 | -1 | 1
CC1CC(C)CN(C(=O)c2cc(-c3ccncc3)nc3ccccc23)C1 (stereo not given) | 6 | 2 | -4 | 1 | 3 | 2
COC(=O)c1c(-c2ccccc2)csc1N | -5 | 12 | -1 | 0 | 2 | 3
c1ccc(COc2ccc(CNCc3cccs3)cc2)cc1 | -27 | 33* | -10 | 5 | -10 | 7
COc1ccc(NC(=O)COc2ccccc2)cc1Cl | -4 | 3 | -9 | 15 | -8 | 1
COc1cc(/C=C/C(=O)O)ccc1O | -1 | -3 | 4 | 0 | -2 | 1
CCCCS/C(=C(/C#N)C(N)=O)c1cc2c([nH]1)CCCC2 | -29 | 34* | -7 | 7 | -16 | -2
CCOC(=O)C1(CCc2ccccc2)CCN(C2Cc3ccccc3C2)CC1 | -13 | 1 | -10 | 41* | -20 | 3
Cc1ccc(C2=N/C(=C/N3CCOCC3)C(=O)O2)cc1 | 3 | -5 | 0 | -4 | 38* | 0
CCOc1ccccc1NC(=O)C1CCC(=O)N1S(=O)(=O)c1ccc(C)cc1 (stereo not given) | 6 | -5 | -2 | 13 | -4 | 1
N#Cc1nc(-c2cccs2)oc1N1CCN(Cc2ccccc2)CC1 | 3 | 85* | -2 | -6 | -4 | 9
CCN(CC)C(=O)C1=C(C)N(Cc2ccc(C(C)(C)C)cc2)C(=O)C(CC(=O)NC(c2ccccc2)c2ccccc2)C1 (stereo not given) | -2 | -17 | -1 | -8 | 1 | 7
COc1ccc(C2CC(c3ccc(Cl)cc3)=NN2C(C)=O)cc1 (stereo not given) | 12 | 17 | 6 | 31* | 43* | 12
CC(C)(C)C(=O)c1sc2nc(-c3cccs3)cc(C(F)(F)F)c2c1N | -1 | 9 | 0 | -9 | 6 | 1
O=C1Nc2ccccc2N(C(=O)c2ccc(-c3ccccc3)cc2)C1c1nc2ccccc2[nH]1 (stereo not given) | 2 | 3 | -2 | 0 | -1 | -1
CC(C)(C)c1ccc(OCC(O)CS(=O)(=O)c2ccccn2)cc1 (stereo not given) | 3 | -11 | 3 | -8 | -2 | 13
O=C(c1ccccc1Cl)N1CCN(S(=O)(=O)N2CCCCC2)CC1 | 7 | -20 | -2 | -10 | 7 | 0
COCCNc1nc(Oc2cncc(Cl)c2)c2sccc2n1 | -8 | -6 | -2 | -1 | -5 | 4
COC(=O)c1cn(-c2ccccc2)nc1-c1ccc(OC)c(OC)c1 | 5 | -24 | 6 | 12 | 19* | 5
COc1ccc(Br)cc1CNC(=O)C1CCN(S(=O)(=O)N2CCC(C)CC2)CC1 | -3 | -6 | -1 | 7 | -7 | 0
COc1ccc(-n2ccnc2CN2CCN(C3CCCC3)C(CCO)C2)cc1 (stereo not given) | -5 | 0 | -1 | 1 | 0 | 0
SMILES | CHRM4 PAM | M4 antag | M5 ag | M5 antag | CHRM5 PAM | CHRM4 agonist
COc1cccc(NC(=O)c2cc(Cl)nnc2Cl)c1 | 24* | -7 | -5 | 0 | 8 | 4
COc1ccc(-c2csc(C(C)(O)c3cccc(F)c3)n2)cc1 (stereo not given) | -11 | 37* | -1 | 8 | -11 | 4
Cc1cc(/C=N/n2cnnc2)c(C)n1-c1ccc(OCc2ccccc2F)cc1 | -15 | 31* | -1 | 29* | -21 | 8
COc1ccccc1CNS(=O)(=O)c1ccc(-c2cnc(C3CC3)o2)cc1 | -4 | -1 | 0 | 8 | -7 | 13
CCCCCCCCc1nnc(N)s1 | -6 | 5 | -3 | 4 | -5 | 0
CC(=O)SCC[N+](C)(C)C | -5 | -1 | 63* | 20 | -20 | 1
C[C@H]1CC[C@@]2(O[C@@H](CCO)C[C@@H](O)[C@@H]2O)O1 | 14 | 3 | 4 | -1 | 1 | 1
CC(C)Nc1ccc(C(CC(N)=O)NC(=O)c2ccc(Br)cc2)cc1[N+](=O)[O-] (stereo not given) | 3 | -5 | 1 | -6 | 20* | 0
C=CC1CN2CCC1CC2C(O)c1ccnc2ccc(OC)cc12 (stereo not given) | -5 | -5 | -1 | 11 | -2 | -1
CSc1sc(C(=O)NCC2CC2)c(-c2cccs2)c1C#N | 17* | -1 | 1 | -5 | 5 | 6
COc1cccc(OCc2cc(C(=O)N3CCN(C4CCCC4)CC3)no2)c1 | -6 | 1 | -8 | 29* | -6 | 4
C=C(C)COc1ccc(-c2ncnc(C(F)(F)F)c2-c2ccccc2)c(O)c1 | -12 | 27* | -6 | 17 | -14 | 3
COC(=O)c1cc2c(ccn2-c2ccc(F)cc2)n1CC(C)C | 17* | -16 | 11 | -6 | 19* | 2
c1csc(CCNc2ncnc3sc4c(c23)CCC4)c1 | -4 | 11 | 5 | 32* | -20 | 14
CC(NC(=O)c1cc(COc2ccc3ncccc3c2)on1)c1ccc(F)cc1 (stereo not given) | -33 | 21 | -1 | 36* | -31 | 22
CCCn1c(C(=O)OC)cc2c1ccn2-c1ccc(F)cc1 | 7 | -18 | 11 | -11 | 19* | -1
